# Test system: Trypanosoma brucei rhodesiense
# Assay: Antitrypanosomal activity against Trypanosoma brucei rhodesiense STIB 900 after 72 hrs by alamar blue based microplate assay
# Type: functional, organism-based
# Conditions: STIB 900, 72 h
# Outline: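 Bloodstream-form T. b. rhodesiense STIB 900, 10⁴ per well, in minimum essential medium with 2-mercaptoethanol and 15% heat-inactivated horse serum. Serial dilutions spanning […]. Incubated 37 °C, 5% CO₂, 72 h. Resazurin (Alamar Blue) then added and incubation continued. Fluorescence read at ex 536/em 588 nm as percent of control, IC50 calculated. Melarsoprol standard.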
row,IC50 [µM],Compound
1,167,O=C(NCCOCCNc1ncnc2c1ncn2[C@@H]1O[C@H](CO)[C@@H](O)[C@H]1O)c1ccc(F)c(F)c1
2,125,CC(C)=CC(=O)NCCOCCNc1ncnc2c1ncn2[C@@H]1O[C@H](CO)[C@@H](O)[C@H]1O
3,13.6,O=C(NCCOCCNc1ncnc2c1ncn2[C@@H]1O[C@H](CO)[C@@H](O)[C@H]1O)c1cccc(F)c1
4,10,O=C(NCCOCCNc1ncnc2c1ncn2[C@@H]1O[C@H](CO)[C@@H](O)[C@H]1O)c1ccc(Oc2ccccc2)cc1
5,> 170,COc1ccc(C(=O)NCCOCCNc2ncnc3c2ncn3[C@@H]2O[C@H](CO)[C@@H](O)[C@H]2O)cc1OC
6,132,CC(=O)Nc1ccc(C(=O)NCCOCCNc2ncnc3c2ncn3[C@@H]2O[C@H](CO)[C@@H](O)[C@H]2O)cc1
7,132,COc1cccc(CC(=O)NCCOCCNc2ncnc3c2ncn3[C@@H]2O[C@H](CO)[C@@H](O)[C@H]2O)c1
8,> 170,O=C(Cc1cccc2ccccc12)NCCOCCNc1ncnc2c1ncn2[C@@H]1O[C@H](CO)[C@@H](O)[C@H]1O

# Second part, the compound before the results:
row,Compound,IC50 [µM]
1,O=C(CCCc1ccc([N+](=O)[O-])cc1)NCCOCCNc1ncnc2c1ncn2[C@@H]1O[C@H](CO)[C@@H](O)[C@H]1O,88.7
2,O=C(NCCOCCNc1ncnc2c1ncn2[C@@H]1O[C@H](CO)[C@@H](O)[C@H]1O)C(c1ccccc1)c1ccccc1,85.9
3,O=C(Cc1c(Cl)cccc1Cl)NCCOCCNc1ncnc2c1ncn2[C@@H]1O[C@H](CO)[C@@H](O)[C@H]1O,49.7
4,O=C(CCCOc1ccccc1)NCCOCCNc1ncnc2c1ncn2[C@@H]1O[C@H](CO)[C@@H](O)[C@H]1O,3.4
5,O=C(CCCc1ccccc1)NCCOCCNc1ncnc2c1ncn2[C@@H]1O[C@H](CO)[C@@H](O)[C@H]1O,4
6,COc1ccc(CC(=O)NCCOCCNc2ncnc3c2ncn3[C@@H]2O[C@H](CO)[C@@H](O)[C@H]2O)cc1OC,9.2
7,O=C(CCCc1c[nH]c2ccccc12)NCCOCCNc1ncnc2c1ncn2[C@@H]1O[C@H](CO)[C@@H](O)[C@H]1O,37.6

# From ChEMBL document CHEMBL1153573, “Synthesis of a series of N6-substituted adenosines with activity against trypanosomatid parasites” (Eur J Med Chem, 2009)
